Sampled rows, rich in hits. Any-hit rate of the full collection: about 4.9%.
NPY-Y2 antag: NPY-Y2 receptor antagonists, primary screen, cell-based; actives 0.99% (n = 140,000); inhibition, % at 2.7 µM; NPY-Y2 expressing cells, antagonist mode; Neuropeptide Y receptor type 2 (Homo sapiens), P49146; AID 793, 2007; in the data active = inhibition above about 17%
WT yeast gro inh: growth inhibition of WT strain, primary screen, mitochondrial fusion inhibitor project, WT and mutant strains, chemical genetic; mitochondrial fusion phenotypic screen; inhibition, % at 10 µM; actives 2.1% (n = 190,000); AID 1362, 2008; in the data active = inhibition above about 58%; tested in S. cerevisiae
NPY-Y2 PAM-ag: NPY-Y2 potentiators or agonists, primary screen, cell-based. Neuropeptide Y receptor type 2 (Homo sapiens), P49146. cells expressing NPY-Y2, potentiator/agonist read-out. activation, % at 3.6 µM. actives 0.45% (n = 220,000); in the data active = activation above about 27%;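 note: cells stimulated with NPY near EC25 plus isoproterenol at EC100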
RAM inhibit: inhibitors of the yeast RAM network, primary screen, dse1pr::URA3 reporter, 5-FOA selection; S. cerevisiae dse1pr::URA3 reporter, 5-FOA growth OD615, 2 d; analog-sensitive cbk1-as2 kinase mutant strain; actives 1.8% (n = 190,000); AID 868, 2007; inhibition, % at 50 µM;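 active = inhibition above a set limit, 3 SD over mean compound inhibition, cut at about 8.4% in these data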;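 note: inhibition rescues growth on 5-FOA so higher OD means more RAM inhibition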
NPY1 pot ag: NPY-Y1 receptor potentiators or agonists, primary screen, cell-based; Neuropeptide Y receptor type 1 (Homo sapiens), P25929; NPY-Y1 expressing cells, potentiator/agonist activation; activation, % at 3.6 µM; actives 0.37% (n = 220,000); in the data active = activation above about 33%, passing the limit was not always enough;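 note: cells stimulated with NPY at EC10 then isoproterenol at EC100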
Target sequence (P25929 whole entry, looked up): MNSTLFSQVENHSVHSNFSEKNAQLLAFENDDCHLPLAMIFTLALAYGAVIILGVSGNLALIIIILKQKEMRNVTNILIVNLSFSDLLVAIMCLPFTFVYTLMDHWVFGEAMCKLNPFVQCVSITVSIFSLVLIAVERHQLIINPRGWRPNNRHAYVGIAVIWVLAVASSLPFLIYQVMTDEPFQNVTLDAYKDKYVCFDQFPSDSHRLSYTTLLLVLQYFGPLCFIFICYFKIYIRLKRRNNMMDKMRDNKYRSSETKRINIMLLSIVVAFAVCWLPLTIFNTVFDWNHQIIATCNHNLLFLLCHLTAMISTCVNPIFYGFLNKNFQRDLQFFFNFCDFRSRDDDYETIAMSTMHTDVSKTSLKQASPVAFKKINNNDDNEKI
NPY Y1 blocker: NPY-Y1 receptor antagonists, primary screen, cell-based | Neuropeptide Y receptor type 1 (Homo sapiens), P25929 | HEK293-CNG Y1 cells, membrane potential fluorescence; NPY at EC95, then isoproterenol | inhibition, % at 3.6 µM | actives 1% (n = 200,000) | AID 1040, 2008;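 active = inhibition above the campaign mean inhibition of all tested compounds plus 3 SD, cut at about 20% in these data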
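Material: HEK293 cells with Y1 receptor plus CNG channel; times: compound incubation 1 h at room temperature, readout 45 min post-stimulation; signal: fluorescence, membrane potential probe; read-out basis: fluorescence ratio normalized to % inhibition between controls; benchmarks: full-block control isoproterenol-only wells, zero-block control NPY plus isoproterenol wells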
Of the large screens only hits and unclear results are named; the others gave an inactive call.

COc1cc(/C=C2\SC(=S)N(NS(=O)(=O)c3ccccc3)C2=O)cc(OC)c1OC	none (no result: NPY-Y2 antag, WT yeast gro inh, RAM inhibit, NPY Y1 blocker)
COc1ccccc1-c1cc(C2CC2)nc(N)c1C#N	none
COc1ccc(/C=N/Nc2cc(C)nc(-n3nc(C)cc3C)n2)cc1	WT yeast gro inh 60.0
O=C(Cc1ccccc1[N+](=O)[O-])N1CCN(c2ccccc2F)CC1	none
CN(C)C(=O)CSc1nnc(CCCCCNC(=O)OC(C)(C)C)o1	WT yeast gro inh 65
CCC(=O)Nc1ccc(-c2nnc(SCc3ccc(C(=O)Nc4nccs4)cc3)n2CC)cc1	WT yeast gro inh 60
Cc1ccc(S(=O)(=O)NCc2ccco2)c(C)c1C	WT yeast gro inh 74
COc1cc(/C=C2\SC(=O)N(Cc3ccc(Cl)cc3)C2=O)cc([N+](=O)[O-])c1O	none (no result: NPY-Y2 antag)
Cc1ccc(C(=O)NC(=S)Nc2ccc3c(c2)OCCO3)c(C)c1	NPY Y1 blocker 22
O=S(=O)(c1ccc(S(=O)(=O)N(Cc2ccco2)Cc2ccccc2Cl)cc1)N1CCCC1	none
CCC(C)n1cnc2c(c1=O)c1nc3ccccc3nc1n2Cc1ccc2c(c1)OCO2 (configuration not stated)	RAM inhibit 10
COc1ccc(-c2nc3c(n2O)CCCC3=O)cc1OC	WT yeast gro inh 60
Cc1sc2nc(CSc3ccccc3)nc(N3CCC(C(N)=O)CC3)c2c1C	none (no result: NPY-Y2 antag)
CCN(CC)CCOc1ccc(/C(=C(/Cl)c2ccccc2)c2ccccc2)cc1	WT yeast gro inh 98 (no result: NPY-Y2 antag)
C#CCOCCOCCOCCNc1nc(N2CCN(C(=O)[C@H]([C@@H](C)CC)n3cc([C@@H](N)Cc4ccc(O)cc4)nn3)CC2)nc(N2CCN(C(=O)[C@H](CCCCN)n3cc([C@@H](N)CC(C)C)nn3)CC2)n1	none (no result: NPY-Y2 antag)
COc1ccccc1NC(=S)NCCSc1ccc(Cl)cc1	WT yeast gro inh 78
CN1CCN(Cc2ccc(Sc3ccc(Cl)cc3)c([N+](=O)[O-])c2)CC1	WT yeast gro inh 86.0 (no result: NPY-Y2 antag)
N#Cc1nc(COc2ccccc2Cl)oc1N1CCCC1	none (no result: NPY-Y2 antag)
CSc1ccc(Cl)c(C(=O)NCCOc2ccccc2)c1	none
Cc1ccccc1NC(=O)/C(=C/c1ccccc1)c1ccccc1	NPY-Y2 antag 17.9, NPY Y1 blocker 21.1
CCOCCn1c(=NC(=O)c2cc3ccccc3oc2=O)sc2cc(S(N)(=O)=O)ccc21	RAM inhibit 8.9
CCCn1c(=N)n(CC(=O)O)c2ccccc21	none
CCOC(=O)C1=C(O)c2ccccc2C(=O)/C1=C\c1ccc(CC)cc1	none
O=C(Nc1ccccc1)C1=C[C@H](c2ccc3c(c2)OCO3)C[C@H](OCc2ccc(CO)cc2)O1	RAM inhibit 9.4 (no result: NPY-Y2 antag)
O=C(NCc1ccccc1Cl)c1cnccn1	WT yeast gro inh 75
S=C(NCc1ccncc1)NC1CCCCC1	none (no result: NPY-Y2 antag)
N#C/C(=C\c1ccc[nH]1)Sc1nc2ccccc2s1	none
CC(=O)CCc1c(C)[nH]c2ccc(NC(C)=O)cc2c1=O	none
CCOc1cc(C)c(S(=O)(=O)Nc2ccc(F)cc2)cc1C	RAM inhibit 13.4
CCn1c2ccccc2c2nnc(SCc3ccccc3)nc21	WT yeast gro inh 58
CCC(=O)c1ccccc1OCCSc1nc(C)cc(=O)[nH]1	none
CCNC(=O)OCCC12CC3CC(CC(C3)C1)C2	none
Cc1ccc(S(=O)(=O)N2CCCC2c2nc3ccccc3s2)cc1 (configuration not stated)	none
COc1cc(OC)cc(C(=O)N[C@H](C(=O)OCC(=O)Nc2ccc(C(N)=O)cc2)C(C)C)c1	none
COc1cccc(C2=CC(c3ccc(N(C)C)cc3)n3nnnc3N2)c1 (configuration not stated)	none
CCOC(=O)C1=C(O)C(Nc2nc3ccccc3s2)(C(F)(F)F)N=C1C (configuration not stated)	none
O=C(CCCc1nc2ccccc2s1)N1CCN(S(=O)(=O)c2cccs2)CC1	RAM inhibit 8.8
Cc1ccccc1OCCNc1cc(N2CCN(CCO)CC2)ccc1[N+](=O)[O-]	none
C/C(=N/Nc1nc(-c2ccccc2)cc(-c2ccc(F)cc2)n1)c1cccc(N)c1	WT yeast gro inh 68
COc1ccc(NC(=O)Nc2c(C)noc2-c2ccccc2)cc1	none (no result: NPY-Y2 antag, WT yeast gro inh, RAM inhibit, NPY Y1 blocker)
CC(C)c1ccc2oc(-c3cc(N)ccc3O)nc2c1	WT yeast gro inh 68
CC(CN1CCN(C)CC1)OC(=O)c1ccc(F)cc1 (configuration not stated)	none (no result: NPY-Y2 antag)
Cc1ccccc1C(=O)N1CCN(c2ccc(NC(=O)c3ccc4c(c3)OCO4)cc2)CC1	NPY-Y2 PAM-ag 55.6, NPY1 pot ag 45.4 (no result: NPY-Y2 antag)
CCOC(=O)c1cc(-c2ccc(Cl)cc2)nc2onc(C)c12	RAM inhibit 9.8
Cc1cc(OCC(O)CNC(C)(C)C)ccc1Cl (configuration not stated)	NPY-Y2 PAM-ag 102.3, NPY1 pot ag 109.7 (no result: NPY-Y2 antag)
CNC(=S)N/N=C/c1c(C)nn(-c2ccccc2)c1Cl	none
COc1ccc(N(C(C)=O)S(=O)(=O)c2cccs2)cc1	none
c1ccc(-c2nnc(NC3=NCCC3)o2)cc1	none (no result: NPY-Y2 antag)
O=c1[nH]c2ccccc2nc1C(Nc1ccccc1)c1ccccc1 (configuration not stated)	none (no result: NPY-Y2 antag, WT yeast gro inh, RAM inhibit, NPY Y1 blocker)
Cc1[nH]c2ccc(-c3n[nH]c(=S)n3-c3ccc(Br)cc3)cc2c1C	RAM inhibit 10.2 (no result: NPY-Y2 antag)
S=C(Nc1ccc(Oc2ccc(NC(=S)NC3CCCCC3)cc2)cc1)NC1CCCCC1	none
Cc1nn(-c2ccccc2)c(Cl)c1/C=N/NS(=O)(=O)c1ccc(Br)cc1	WT yeast gro inh 58.2
O=S(=O)(/C(=C/c1ccc(C(F)(F)F)cc1)c1nc2ccccc2[nH]1)c1ccccc1	none
CCOC(=O)N1CCN(C(=O)CN(C)S(=O)(=O)c2ccc3c(c2)C(C)(C)C(=O)N3C)CC1	WT yeast gro inh 68
CCc1ccc2[nH]c(=O)c(CN(CCN(C)C)C(=O)Nc3ccccc3OC)cc2c1	none
